ChEMBL document CHEMBL1165965, “Synthesis and structure-activity relationships of 1,2,3,4-tetrahydropyrido[2,3-b]pyrazines as potent and selective inhibitors of the anaplastic lymphoma kinase” (Bioorg Med Chem, 2010)

What was measured:
[1] = target: Serine/threonine-protein kinase PAK 5 (Homo sapiens) (UniProt Q9P286); experiment: Inhibition of PAK7 at 1 uM
[2] = target: Dual specificity protein kinase CLK2 (Homo sapiens) (UniProt P49760); experiment: Inhibition of CLK2 at 1 uM
Method in brief: (§1)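 Ambit KINOMEscan screen at a single concentration across a 250–400 kinase panel, recorded as percent inhibition. Selectivity was expressed as S(90), the fraction of kinases inhibited >90%.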

[3] = tested on: T1, Receptor-type tyrosine-protein kinase FLT3 (Homo sapiens), P36888 [D835H]; experiment: Inhibition of FLT3 D835H mutant at 1 uM
T1 sequence (whole entry): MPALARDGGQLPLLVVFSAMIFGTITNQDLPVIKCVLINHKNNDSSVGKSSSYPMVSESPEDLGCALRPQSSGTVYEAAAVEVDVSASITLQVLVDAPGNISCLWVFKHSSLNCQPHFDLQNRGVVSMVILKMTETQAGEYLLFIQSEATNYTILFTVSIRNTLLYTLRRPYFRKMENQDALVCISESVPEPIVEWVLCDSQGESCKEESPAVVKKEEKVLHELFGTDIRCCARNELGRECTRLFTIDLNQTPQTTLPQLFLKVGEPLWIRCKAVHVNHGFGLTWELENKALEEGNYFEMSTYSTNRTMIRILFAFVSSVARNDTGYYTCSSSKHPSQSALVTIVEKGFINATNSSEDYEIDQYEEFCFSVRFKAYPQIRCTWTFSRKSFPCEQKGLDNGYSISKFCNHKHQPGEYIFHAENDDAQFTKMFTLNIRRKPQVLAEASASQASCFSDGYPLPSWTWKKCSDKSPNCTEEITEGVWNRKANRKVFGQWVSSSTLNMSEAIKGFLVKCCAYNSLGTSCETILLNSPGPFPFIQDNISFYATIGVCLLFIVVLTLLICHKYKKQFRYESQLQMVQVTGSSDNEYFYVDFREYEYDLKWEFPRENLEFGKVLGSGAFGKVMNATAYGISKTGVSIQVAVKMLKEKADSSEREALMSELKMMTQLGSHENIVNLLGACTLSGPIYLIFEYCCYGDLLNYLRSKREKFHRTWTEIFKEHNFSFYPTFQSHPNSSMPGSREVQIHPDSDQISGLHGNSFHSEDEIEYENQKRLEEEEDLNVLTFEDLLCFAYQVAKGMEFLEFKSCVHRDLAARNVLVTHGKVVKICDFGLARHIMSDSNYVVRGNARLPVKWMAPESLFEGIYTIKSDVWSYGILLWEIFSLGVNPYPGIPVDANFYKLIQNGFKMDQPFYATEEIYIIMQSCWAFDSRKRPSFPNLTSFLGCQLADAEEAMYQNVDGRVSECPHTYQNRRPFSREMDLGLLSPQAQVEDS
Method in brief: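 Single-concentration screen on the Ambit KINOMEscan platform, run against a panel of 250–400 kinases. Per-kinase inhibition was also summarized as S(90), the fraction of kinases inhibited by more than 90%.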

[4] = target: T2, Phosphatidylinositol 5-phosphate 4-kinase type-2 beta (Homo sapiens) (UniProt P78356); experiment: Inhibition of PIP5K2B at 1 uM
T2 sequence (whole entry): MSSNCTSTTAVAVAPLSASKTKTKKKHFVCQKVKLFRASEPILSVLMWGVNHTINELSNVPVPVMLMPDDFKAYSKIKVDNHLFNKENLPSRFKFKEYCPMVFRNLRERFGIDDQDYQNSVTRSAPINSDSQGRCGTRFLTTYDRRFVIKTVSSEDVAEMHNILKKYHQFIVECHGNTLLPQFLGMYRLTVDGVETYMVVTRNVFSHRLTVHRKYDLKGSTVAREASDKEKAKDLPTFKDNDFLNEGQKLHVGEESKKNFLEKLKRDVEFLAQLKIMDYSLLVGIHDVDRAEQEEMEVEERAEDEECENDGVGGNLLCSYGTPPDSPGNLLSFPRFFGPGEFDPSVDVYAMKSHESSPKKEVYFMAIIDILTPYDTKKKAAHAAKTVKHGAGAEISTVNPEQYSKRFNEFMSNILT

[5] = target: Casein kinase II subunit alpha (Homo sapiens) (UniProt P68400); experiment: Inhibition of CSNK2A1 at 1 uM
Casein kinase II subunit alpha (Homo sapiens), sequence (P68400 whole entry, looked up): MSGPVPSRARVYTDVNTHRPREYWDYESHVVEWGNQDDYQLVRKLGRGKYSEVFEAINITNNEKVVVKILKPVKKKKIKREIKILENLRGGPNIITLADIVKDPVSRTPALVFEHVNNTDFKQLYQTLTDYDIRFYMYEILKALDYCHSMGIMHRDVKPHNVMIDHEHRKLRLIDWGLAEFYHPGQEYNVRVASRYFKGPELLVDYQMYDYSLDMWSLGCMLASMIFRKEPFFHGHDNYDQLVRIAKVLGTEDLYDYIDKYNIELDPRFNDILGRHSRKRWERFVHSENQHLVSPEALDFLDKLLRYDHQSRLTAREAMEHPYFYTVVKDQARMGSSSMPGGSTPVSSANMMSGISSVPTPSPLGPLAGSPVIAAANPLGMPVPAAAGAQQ
Method in brief: (§2)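 Single-concentration screen using Ambit Bioscience KINOMEscan technology across a panel of 250–400 kinases. Per-kinase inhibition from this screen was summarized as S(90), the fraction of kinases inhibited by more than 90%.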

[6] = tested on: Tyrosine-protein kinase ABL1 (Homo sapiens), P00519 [Q252H]; experiment: Inhibition of ABL1 Q252H mutant at 1 uM; method in brief: as §1
[7] = target: Dual specificity protein kinase CLK3 (Homo sapiens) (UniProt P49761); experiment: Inhibition of CLK3 at 1 uM; method in brief: as §2
Dual specificity protein kinase CLK3 (Homo sapiens), sequence (P49761 whole entry, looked up, canonical isoform): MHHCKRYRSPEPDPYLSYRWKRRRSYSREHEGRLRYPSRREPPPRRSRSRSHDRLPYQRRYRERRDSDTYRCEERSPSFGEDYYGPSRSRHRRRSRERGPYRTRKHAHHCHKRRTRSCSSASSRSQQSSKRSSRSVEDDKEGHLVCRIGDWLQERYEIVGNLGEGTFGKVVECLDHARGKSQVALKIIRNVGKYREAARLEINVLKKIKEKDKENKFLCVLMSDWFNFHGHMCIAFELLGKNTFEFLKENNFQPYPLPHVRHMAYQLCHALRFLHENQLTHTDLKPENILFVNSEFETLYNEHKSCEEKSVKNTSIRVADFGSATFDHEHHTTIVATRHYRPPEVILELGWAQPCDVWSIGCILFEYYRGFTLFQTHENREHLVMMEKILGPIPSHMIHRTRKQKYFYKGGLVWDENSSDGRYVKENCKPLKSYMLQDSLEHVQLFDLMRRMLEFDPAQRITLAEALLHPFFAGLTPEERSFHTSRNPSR

[8] = tested on: Phosphatidylinositol 4,5-bisphosphate 3-kinase catalytic subunit alpha isoform (Homo sapiens), P42336 [Q546K]; experiment: Inhibition of PIK3CA Q546K mutant at 1 uM
Phosphatidylinositol 4,5-bisphosphate 3-kinase catalytic subunit alpha isoform (Homo sapiens), P42336 [Q546K], sequence (P42336 whole entry Q546K, canonical isoform): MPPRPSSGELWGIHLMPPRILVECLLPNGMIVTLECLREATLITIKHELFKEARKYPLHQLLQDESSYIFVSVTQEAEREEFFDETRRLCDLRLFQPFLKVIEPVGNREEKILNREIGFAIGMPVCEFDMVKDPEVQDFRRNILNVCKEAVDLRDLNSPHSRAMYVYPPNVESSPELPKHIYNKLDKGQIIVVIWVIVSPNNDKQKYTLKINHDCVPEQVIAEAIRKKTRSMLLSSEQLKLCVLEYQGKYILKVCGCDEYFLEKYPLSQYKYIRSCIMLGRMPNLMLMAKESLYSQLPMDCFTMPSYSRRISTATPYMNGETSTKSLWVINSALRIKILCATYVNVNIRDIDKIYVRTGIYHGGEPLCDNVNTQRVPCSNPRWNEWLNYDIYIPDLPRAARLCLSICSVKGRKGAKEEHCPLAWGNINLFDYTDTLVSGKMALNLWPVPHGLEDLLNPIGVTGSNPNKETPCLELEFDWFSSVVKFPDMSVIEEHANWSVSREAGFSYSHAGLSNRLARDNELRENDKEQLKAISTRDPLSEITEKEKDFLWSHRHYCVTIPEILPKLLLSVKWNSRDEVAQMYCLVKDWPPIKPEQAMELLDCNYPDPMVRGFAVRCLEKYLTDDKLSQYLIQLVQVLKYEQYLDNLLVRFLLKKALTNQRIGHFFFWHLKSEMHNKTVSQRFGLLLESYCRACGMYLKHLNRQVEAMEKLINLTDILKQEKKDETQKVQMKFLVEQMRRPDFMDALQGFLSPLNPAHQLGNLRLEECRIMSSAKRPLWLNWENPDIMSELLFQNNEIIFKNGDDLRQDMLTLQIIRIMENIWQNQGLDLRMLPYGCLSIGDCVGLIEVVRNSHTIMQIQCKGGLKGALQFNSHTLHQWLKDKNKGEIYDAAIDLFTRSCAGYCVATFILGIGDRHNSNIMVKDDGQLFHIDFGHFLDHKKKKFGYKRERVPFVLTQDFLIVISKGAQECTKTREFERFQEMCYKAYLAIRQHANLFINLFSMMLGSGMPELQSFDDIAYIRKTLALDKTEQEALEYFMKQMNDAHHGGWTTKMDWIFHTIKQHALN

[9] = tested on: Epidermal growth factor receptor (Homo sapiens), P00533 [L858R,T790M]; experiment: Inhibition of EGFR L858R, T790M mutant at 1 uM; type: protein assay
Epidermal growth factor receptor (Homo sapiens), P00533 [L858R,T790M], sequence (P00533 whole entry T790M/L858R, looked up): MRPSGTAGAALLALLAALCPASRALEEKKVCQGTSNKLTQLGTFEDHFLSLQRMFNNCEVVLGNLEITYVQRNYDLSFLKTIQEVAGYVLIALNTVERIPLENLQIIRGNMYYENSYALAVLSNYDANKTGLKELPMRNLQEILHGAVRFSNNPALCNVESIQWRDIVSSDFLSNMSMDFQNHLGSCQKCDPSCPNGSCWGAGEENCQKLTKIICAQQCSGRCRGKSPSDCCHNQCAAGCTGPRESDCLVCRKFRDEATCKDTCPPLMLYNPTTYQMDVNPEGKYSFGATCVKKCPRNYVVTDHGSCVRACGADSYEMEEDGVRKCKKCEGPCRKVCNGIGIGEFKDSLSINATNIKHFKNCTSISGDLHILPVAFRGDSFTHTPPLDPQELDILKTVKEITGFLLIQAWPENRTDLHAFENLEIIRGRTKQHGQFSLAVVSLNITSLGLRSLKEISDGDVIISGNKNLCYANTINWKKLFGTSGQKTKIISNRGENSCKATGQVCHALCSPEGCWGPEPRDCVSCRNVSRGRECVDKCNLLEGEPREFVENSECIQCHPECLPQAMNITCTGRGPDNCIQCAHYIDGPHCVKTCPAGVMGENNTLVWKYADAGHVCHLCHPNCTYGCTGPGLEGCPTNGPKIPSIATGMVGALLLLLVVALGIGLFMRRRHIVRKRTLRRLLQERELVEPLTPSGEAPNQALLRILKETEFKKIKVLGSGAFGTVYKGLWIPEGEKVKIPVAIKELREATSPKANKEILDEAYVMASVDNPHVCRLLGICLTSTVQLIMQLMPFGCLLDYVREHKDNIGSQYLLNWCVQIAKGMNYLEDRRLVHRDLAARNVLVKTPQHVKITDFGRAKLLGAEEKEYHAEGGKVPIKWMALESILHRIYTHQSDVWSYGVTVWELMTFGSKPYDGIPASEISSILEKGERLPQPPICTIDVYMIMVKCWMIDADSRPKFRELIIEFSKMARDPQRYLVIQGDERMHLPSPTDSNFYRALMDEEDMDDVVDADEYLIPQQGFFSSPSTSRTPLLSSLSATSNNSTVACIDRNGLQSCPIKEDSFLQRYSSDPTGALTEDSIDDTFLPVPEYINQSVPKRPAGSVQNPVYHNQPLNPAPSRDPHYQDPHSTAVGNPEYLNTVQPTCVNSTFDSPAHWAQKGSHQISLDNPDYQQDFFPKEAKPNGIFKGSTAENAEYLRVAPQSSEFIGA

[10] = target: Death-associated protein kinase 3 (Homo sapiens) (UniProt O43293); experiment: Inhibition of DAPK3 at 1 uM; method in brief: as §2
Death-associated protein kinase 3 (Homo sapiens), sequence (O43293 whole entry, looked up): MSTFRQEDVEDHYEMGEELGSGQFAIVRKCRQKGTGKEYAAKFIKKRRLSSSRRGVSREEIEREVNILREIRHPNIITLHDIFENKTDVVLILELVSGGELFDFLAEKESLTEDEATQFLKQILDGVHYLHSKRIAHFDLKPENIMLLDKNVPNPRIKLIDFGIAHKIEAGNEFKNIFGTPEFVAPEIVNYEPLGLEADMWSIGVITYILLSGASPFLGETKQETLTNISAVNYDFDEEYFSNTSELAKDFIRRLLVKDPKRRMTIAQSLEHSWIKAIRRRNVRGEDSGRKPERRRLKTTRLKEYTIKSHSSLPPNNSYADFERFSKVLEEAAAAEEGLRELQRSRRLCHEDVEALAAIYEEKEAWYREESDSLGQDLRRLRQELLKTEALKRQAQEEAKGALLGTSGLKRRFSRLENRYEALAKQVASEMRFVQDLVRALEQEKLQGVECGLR

[11] = target: T3, NUAK family SNF1-like kinase 2 (Homo sapiens) (UniProt Q9H093); experiment: Inhibition of SNARK at 1 uM
T3 sequence (whole entry): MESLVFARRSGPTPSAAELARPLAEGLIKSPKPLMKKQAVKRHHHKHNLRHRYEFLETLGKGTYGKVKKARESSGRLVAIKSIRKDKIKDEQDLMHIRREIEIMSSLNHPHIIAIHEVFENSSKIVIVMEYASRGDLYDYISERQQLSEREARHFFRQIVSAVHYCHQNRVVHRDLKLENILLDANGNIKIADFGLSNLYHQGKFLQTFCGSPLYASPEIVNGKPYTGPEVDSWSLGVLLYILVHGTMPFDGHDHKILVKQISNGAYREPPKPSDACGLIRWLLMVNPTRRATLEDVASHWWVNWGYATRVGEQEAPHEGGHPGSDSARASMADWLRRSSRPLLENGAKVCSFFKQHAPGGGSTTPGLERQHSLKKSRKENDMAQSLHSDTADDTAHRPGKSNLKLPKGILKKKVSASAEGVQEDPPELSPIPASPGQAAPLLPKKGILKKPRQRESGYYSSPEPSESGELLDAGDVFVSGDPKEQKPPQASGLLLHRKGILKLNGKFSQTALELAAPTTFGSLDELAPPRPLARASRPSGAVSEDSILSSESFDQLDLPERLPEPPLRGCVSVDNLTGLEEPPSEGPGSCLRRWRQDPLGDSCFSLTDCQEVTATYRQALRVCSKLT

Dual specificity protein kinase CLK2 (Homo sapiens), sequence (P49760 whole entry, looked up): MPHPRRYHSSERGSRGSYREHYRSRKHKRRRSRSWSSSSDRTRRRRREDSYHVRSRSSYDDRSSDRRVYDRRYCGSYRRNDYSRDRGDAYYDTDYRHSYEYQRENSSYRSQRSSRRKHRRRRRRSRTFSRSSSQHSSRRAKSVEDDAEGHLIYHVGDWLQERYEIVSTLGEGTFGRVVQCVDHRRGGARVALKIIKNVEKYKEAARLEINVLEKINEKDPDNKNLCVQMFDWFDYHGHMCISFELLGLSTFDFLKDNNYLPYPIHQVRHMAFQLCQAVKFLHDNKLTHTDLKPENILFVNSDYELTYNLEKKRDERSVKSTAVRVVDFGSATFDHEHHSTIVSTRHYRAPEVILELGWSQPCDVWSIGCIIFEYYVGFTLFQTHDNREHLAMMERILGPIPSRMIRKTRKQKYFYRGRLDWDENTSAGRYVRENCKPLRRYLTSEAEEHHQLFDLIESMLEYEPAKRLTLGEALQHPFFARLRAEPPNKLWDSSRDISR
Serine/threonine-protein kinase PAK 5 (Homo sapiens), sequence (Q9P286 whole entry, looked up): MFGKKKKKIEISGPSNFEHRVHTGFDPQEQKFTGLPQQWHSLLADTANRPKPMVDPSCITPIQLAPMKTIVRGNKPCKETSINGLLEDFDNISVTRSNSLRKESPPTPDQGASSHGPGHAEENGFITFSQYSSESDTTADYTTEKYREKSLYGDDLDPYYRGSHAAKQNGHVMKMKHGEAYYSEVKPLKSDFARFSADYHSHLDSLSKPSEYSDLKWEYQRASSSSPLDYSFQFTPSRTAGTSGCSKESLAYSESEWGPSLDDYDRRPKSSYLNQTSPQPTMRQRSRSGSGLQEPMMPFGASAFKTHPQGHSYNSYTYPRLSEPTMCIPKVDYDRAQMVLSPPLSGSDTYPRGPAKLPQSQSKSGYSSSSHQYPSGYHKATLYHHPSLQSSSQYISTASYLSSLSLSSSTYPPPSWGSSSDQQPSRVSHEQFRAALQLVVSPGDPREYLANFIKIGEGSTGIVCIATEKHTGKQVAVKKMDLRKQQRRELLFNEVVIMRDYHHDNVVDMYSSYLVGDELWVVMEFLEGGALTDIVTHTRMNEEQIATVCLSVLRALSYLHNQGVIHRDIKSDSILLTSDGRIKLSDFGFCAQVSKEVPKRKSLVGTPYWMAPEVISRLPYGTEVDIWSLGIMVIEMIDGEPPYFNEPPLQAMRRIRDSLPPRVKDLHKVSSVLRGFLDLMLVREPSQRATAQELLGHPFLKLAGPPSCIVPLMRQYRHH

Row | SMILES | inhibition [1] [%] | inhibition [2] [%] | inhibition [3] [%] | inhibition [4] [%] | inhibition [5] [%] | inhibition [6] [%] | inhibition [7] [%] | inhibition [8] [%] | inhibition [9] [%] | inhibition [10] [%] | inhibition [11] [%]
1 | CN1CCN(c2ccc(-c3cnc4c(c3)N(Cc3cc(Cl)ccc3Cl)CCN4)cn2)CC1 | < 50 | < 50 | 80 | < 50 | < 50 | < 50 | < 50 | < 50 | < 50 | < 50 | 81
2 | CN1CCN(c2ccc(-c3cnc4c(c3)N(Cc3cc(Cl)ccc3C(F)(F)F)CCN4)cn2)CC1 | < 50 | < 50 | 82 | < 50 | < 50 | < 50 | < 50 | < 50 | < 50 | < 50 | 85
3 | CN1CCN(c2ccc(-c3cnc4c(c3)N(Cc3c(F)ccc(F)c3Cl)CCN4)cn2)CC1 | < 50 | < 50 | 73 | < 50 | < 50 | 72 | < 50 | < 50 | < 50 | < 50 | 90
4 | O=C(c1ccc(-c2cnc3c(c2)N(Cc2cc(Cl)ccc2C(F)(F)F)CCN3)cc1)N1CCC(N2CCCC2)CC1 | < 50 | < 50 | 90.1 | < 50 | < 50 | 63 | < 50 |  |  | < 50 | 
5 | COC1CCN(C(=O)c2ccc(-c3cnc4c(c3)N(Cc3cc(Cl)ccc3C(F)(F)F)CCN4)cc2)CC1 | < 50 | < 50 | 77.2 | < 50 | < 50 | < 50 | < 50 |  |  | < 50 | 
6 | FC(F)(F)c1ccc(Cl)cc1CN1CCNc2ncc(-c3ccnc(N4CCNCC4)c3)cc21 | < 50 | < 50 | 93 | < 50 | < 50 | < 50 | < 50 | < 50 | < 50 | < 50 | 93
7 | CN1CCN(c2ccc(-c3cnc4c(c3)N(Cc3cc(F)ccc3F)CCN4)cn2)CC1 | < 50 | < 50 | 72.5 | < 50 | < 50 | < 50 | < 50 | < 50 | < 50 | < 50 | 90
8 | O=C(c1ccc(-c2cnc3c(c2)N(Cc2cc(Cl)ccc2C(F)(F)F)CCN3)cc1)N1CCCCC1 | < 50 | < 50 | < 50 | < 50 | < 50 | < 50 | < 50 |  |  | < 50 | 
9 | CC(=O)N1CCN(c2cc(-c3cnc4c(c3)N(Cc3cc(Cl)ccc3C(F)(F)F)CCN4)ccn2)CC1 | < 50 | < 50 | 81 | < 50 | < 50 | < 50 | < 50 | < 50 | < 50 | < 50 | 71
10 | O=C(O)c1ccc(-c2cnc3c(c2)N(Cc2cc(Cl)ccc2C(F)(F)F)CCN3)cc1 | < 50 | < 50 | < 50 | < 50 | < 50 | < 50 | < 50 |  |  | < 50 | 
